Common to all, as to type: cell-based
In assay [1] the target is T1, human TMEM16A (Homo sapiens, UniProt Q5XXA6, DEL476-501).
T1 sequence (Q5XXA6 with tags, fused parts or gaps isoform Q5XXA6-5 DEL539-564): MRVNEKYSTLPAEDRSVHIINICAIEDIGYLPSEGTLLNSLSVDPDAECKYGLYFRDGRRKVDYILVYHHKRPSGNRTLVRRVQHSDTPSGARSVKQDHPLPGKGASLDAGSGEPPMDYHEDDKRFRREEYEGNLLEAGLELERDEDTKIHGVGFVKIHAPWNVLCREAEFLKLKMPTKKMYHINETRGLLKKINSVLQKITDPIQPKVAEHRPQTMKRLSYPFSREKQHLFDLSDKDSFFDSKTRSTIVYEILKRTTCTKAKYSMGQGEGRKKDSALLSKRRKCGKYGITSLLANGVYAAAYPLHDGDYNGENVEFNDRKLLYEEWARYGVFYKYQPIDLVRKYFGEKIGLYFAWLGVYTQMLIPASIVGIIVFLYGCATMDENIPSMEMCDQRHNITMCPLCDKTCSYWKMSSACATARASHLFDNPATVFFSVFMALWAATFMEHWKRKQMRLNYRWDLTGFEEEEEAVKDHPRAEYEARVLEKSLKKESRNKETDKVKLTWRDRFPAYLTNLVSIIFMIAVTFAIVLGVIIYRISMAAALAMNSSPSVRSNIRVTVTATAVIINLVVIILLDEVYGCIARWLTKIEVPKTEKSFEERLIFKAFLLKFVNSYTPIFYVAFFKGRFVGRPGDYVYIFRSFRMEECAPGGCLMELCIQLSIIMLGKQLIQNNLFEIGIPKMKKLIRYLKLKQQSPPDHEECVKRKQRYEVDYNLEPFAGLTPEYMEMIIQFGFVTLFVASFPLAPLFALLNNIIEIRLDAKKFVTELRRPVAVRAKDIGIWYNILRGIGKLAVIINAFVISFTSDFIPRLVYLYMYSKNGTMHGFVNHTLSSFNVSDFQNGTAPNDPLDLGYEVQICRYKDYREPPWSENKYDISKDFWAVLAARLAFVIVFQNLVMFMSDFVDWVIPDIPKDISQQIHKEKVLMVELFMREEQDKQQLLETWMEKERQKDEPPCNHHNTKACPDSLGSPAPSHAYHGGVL
Briefly: Single-shot microfluidics YFP fluorescence iodide influx assay, TMEM16A. As to conditions: TMEM16A-expressing FRT cells; fitted dose-response, Fig. 4B. The method, boiled down: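 FRT cells stably co-expressing human TMEM16A (abc isoform) and YFP-F46L/H148Q/I152L were grown 8–24 h at 37 °C under perfusion on fibronectin-coated coverglass. Cells were perfused 10 min with a gradient between PBS and PBS containing 30 μM test compound. Solution was then switched to 70 mM I− plus 50 μM ATP. YFP fluorescence was imaged at 2 Hz, and the Hill equation was fitted.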

In assay [2] the target is T2, human CFTR (Homo sapiens, UniProt P13569). Briefly: Single-shot microfluidics YFP fluorescence iodide influx assay, CFTR.
Assay [3] deals with T2, human CFTR. Briefly: Conventional plate reader YFP fluorescence iodide influx assay, CFTR.

A word on the IC50: it is the midpoint of a concentration-inhibition curve.

T2 sequence (P13569 whole entry): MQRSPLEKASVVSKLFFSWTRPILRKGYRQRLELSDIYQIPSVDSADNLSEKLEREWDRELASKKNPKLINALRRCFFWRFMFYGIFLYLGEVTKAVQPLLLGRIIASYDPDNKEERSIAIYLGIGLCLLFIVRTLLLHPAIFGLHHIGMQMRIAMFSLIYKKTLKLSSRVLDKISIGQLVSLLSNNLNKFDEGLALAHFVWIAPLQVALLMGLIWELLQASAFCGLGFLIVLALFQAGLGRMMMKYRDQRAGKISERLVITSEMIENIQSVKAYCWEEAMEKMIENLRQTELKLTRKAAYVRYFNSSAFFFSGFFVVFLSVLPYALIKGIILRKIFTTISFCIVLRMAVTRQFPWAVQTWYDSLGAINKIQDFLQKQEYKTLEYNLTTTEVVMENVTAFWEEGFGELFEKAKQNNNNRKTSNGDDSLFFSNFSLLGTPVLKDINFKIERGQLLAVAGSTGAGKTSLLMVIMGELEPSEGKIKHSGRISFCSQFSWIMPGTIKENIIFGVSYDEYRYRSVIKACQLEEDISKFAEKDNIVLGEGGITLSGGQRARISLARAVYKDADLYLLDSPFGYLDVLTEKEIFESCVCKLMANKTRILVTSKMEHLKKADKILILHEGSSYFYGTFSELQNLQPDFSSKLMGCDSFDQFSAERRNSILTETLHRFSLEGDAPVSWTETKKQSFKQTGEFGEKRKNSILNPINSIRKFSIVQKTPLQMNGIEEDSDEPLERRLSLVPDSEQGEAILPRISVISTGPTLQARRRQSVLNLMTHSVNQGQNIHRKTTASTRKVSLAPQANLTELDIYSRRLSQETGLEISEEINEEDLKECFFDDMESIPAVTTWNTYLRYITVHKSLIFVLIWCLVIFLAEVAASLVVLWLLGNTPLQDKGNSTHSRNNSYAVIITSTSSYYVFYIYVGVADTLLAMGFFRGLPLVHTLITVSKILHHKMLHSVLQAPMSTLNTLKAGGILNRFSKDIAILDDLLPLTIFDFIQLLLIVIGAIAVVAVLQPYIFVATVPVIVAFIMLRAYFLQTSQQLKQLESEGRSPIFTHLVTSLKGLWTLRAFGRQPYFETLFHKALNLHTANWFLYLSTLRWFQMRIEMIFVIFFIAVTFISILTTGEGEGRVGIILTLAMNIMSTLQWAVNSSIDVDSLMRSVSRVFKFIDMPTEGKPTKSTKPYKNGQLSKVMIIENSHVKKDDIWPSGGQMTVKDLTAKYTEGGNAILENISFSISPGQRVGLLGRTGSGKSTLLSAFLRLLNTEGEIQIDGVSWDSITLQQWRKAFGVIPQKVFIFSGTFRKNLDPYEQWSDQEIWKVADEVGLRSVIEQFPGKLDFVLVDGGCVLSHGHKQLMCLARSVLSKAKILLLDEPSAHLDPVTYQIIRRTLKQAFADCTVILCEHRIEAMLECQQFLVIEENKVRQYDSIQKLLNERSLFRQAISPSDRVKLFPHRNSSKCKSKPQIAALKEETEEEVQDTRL

Turning to `CCc1c(C)nc(SCC(=O)Nc2nc(-c3ccc(OC)cc3)cs2)[nH]c1=O` [TMinh-A01], in assay [1], the “nH (Hill coefficient, TMEM16A inhibition, single-shot microfluidics)” value is recorded as 2.2.

As for CFTRinh-172, the “nH (Hill coefficient, CFTR inhibition, single-shot microfluidics)” value in assay [2] (CFTR-expressing FRT cells, 5 μM forskolin, fitted dose-response, Fig. 3E) turned out to be 1.4.

Consider `C=C[C@@]1(C)CC(=O)[C@]2(O)[C@@]3(C)[C@@H](O)CCC(C)(C)[C@@H]3[C@H](O)[C@H](OC(C)=O)[C@@]2(C)O1` [forskolin], for which the results for the IC50 in assay [2] and in assay [3] were 3.2 ± 0.2 µM and 2.9 ± 0.4 µM, respectively. The “nH (Hill coefficient, CFTR activation, single-shot microfluidics)” value in assay [2] (CFTR-expressing FRT cells, fitted dose-response, Fig. 3C) worked out at 1.8.

(Values after article PMC3904508 (Lab on a chip, 2013).)
